In article PMC4818360 (Iranian Journal of Basic Medical Sciences, 2016):

Assays:
[1] = Hydrogen peroxide scavenging assay; details: at 0.312 mg/ml, 20 min, 230 nm, mean ± SD (n = 3)
Procedure, shortened: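 H2O2 was made at 40 mM in saline phosphate buffer, pH 7.4, and its level checked at 230 nm. 100 μl of methanolic test compound or standard solution (0.312 mg/ml) went into 2 ml of H2O2 solution. A230 was read after 20 min against a blank of compound in buffer without H2O2. Scavenging % = (Ac−At)/Ac×100. BHT and gallic acid were standards; three replicates.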

[2] = molecular target: mushroom tyrosinase (EC 1.14.18.1) (Agaricus bisporus, UniProt C7FF04); test: biochemical
[3] = DPPH free radical scavenging assay; details: methanolic solutions, 30 min, 517 nm, mean ± SD (n = 3)
Procedure, shortened: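 DPPH stock (60 μM in methanol), 1 ml, mixed with 1 ml of test compound or standard at 0.0125, 0.025, 0.05, 0.1 and 0.2 mg/ml. Shaken, left 30 min, then read at 517 nm. Scavenging % = (Ac−At)/Ac×100, where the control holds all reagents except the compound. BHT was the standard. IC50 came from logarithmic non-linear regression; three replicates.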

Sequence of mushroom tyrosinase (EC 1.14.18.1) (C7FF04 1-392): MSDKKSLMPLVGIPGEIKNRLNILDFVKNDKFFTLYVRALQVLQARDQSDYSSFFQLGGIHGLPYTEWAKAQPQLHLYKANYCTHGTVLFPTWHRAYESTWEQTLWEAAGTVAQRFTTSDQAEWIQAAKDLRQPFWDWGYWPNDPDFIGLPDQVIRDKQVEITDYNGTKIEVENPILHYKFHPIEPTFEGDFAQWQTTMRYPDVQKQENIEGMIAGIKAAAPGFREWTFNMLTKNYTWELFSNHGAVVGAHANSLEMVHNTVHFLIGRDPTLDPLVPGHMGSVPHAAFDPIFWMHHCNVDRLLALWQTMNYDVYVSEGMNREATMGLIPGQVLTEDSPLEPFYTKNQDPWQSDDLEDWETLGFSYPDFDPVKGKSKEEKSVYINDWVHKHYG

Structure (SMILES) | H2O2 Scavenging [1] | IC50 [2] | IC50 values for DPPH [3]
O=C(O)c1cc(O)c(O)c(O)c1 [Galic acid, gallic acid, reference compound] | 97.39±0.76% |  | 
O=c1cc(CNc2cccc([N+](=O)[O-])c2)[nH]cc1O [Compound 11, 5-Hydroxy-2-[(3-nitrophenylamino)methyl]pyridin-4(1H)-one] | 61.77±1.16% | 217 ± 9 µM | 25.17 ± 1.8 µg/mL
Cn1cc(O)c(=O)cc1CNc1ccc(O)cc1 [Compound 3, 5-Hydroxy-2-[(4-hydroxyphenylamino)methyl]-1-methylpyridin-4(1H)-one] | 63.70±1.49% | 404 ± 14 µM | 34.38 ± 1.9 µg/mL
COc1ccc(NCc2cc(=O)c(O)cn2C)cc1 [Compound 2, 5-Hydroxy-2-[(4-methoxyphenylamino)methyl]-1-methylpyridin-4(1H)-one] | 64.97±0.96% | 617 ± 19 µM | 44.62 ± 2.9 µg/mL
Cc1cc(C(C)(C)C)c(O)c(C(C)(C)C)c1 [BHT, Butylated hydroxyl toluene, reference compound] | 78.52±1.85% |  | 49.19 ± 1.7 µg/mL
